Measured values: publication PMC3715055 (Science translational medicine, 2012)

What was measured:
[1] = Biodistribution in MCF-7 tumor-bearing mice; assay type: in vivo, mouse
SERCA pump [2] = molecular target: T1, SERCA pump (Oryctolagus cuniculus, UniProt P04191); assay: Intrinsic fluorescence binding competition on SERCA; settings: intrinsic fluorescent studies
TSU cells = assay: Intracellular free calcium in fura-2-loaded TSU cells; assay type: cell-based, human; settings: PSMA-nonproducing TSU cells
SERCA pump [3] = molecular target: T1, SERCA pump; assay: SERCA pump assay with skeletal muscle microsomes; assay type: biochemical, rabbit; settings: broken cell microsomal studies
[4] = Biodistribution in CWR22R-H-bearing castrated mice; assay type: in vivo, mouse
Procedure, shortened: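 Castrated mice carried CWR22R-H tumours started s.c. from 10 mg minced tumour in Matrigel. Five mice received one 56 mg/kg dose of test compound. Tumour, liver, kidney, skeletal muscle and brain were harvested 5 days later. Test compound and its PSMA cleavage products were measured in tissue by LC-MS. Tumour levels were compared with other tissues by Student's t test.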

[5] = system: LNCaP human prostate cancer cells; assay: Clonal survival assay, PSMA-positive LNCaP cells, 72-hour exposure; assay type: cell-based; settings: human cancer cell lines (Fig. 3A: LNCaP)
Procedure, shortened: (§1)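 Clonal survival assays used PSMA-negative TSU bladder and PSMA-positive LNCaP prostate cancer cells exposed to test compounds for 72 hours. IC50 was the concentration inhibiting proliferation by 50%. Assays were run in triplicate and reported as mean ± SE.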

[6] = system: TSU human bladder cancer cells; assay: Clonal survival assay, PSMA-negative TSU cells, 72-hour exposure; assay type: cell-based; settings: human cancer cell lines (Fig. 3A: TSU)
Procedure, shortened: as §1

[7] = system: CWR22R-H human prostate cancer xenografts; assay: CWR22R-H xenograft efficacy in castrated mice; assay type: in vivo, mouse; settings: single 3-day course, 56 mg/kg × 3, out to ≥30 days
Procedure, shortened: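 Castrated mice had CWR22R-H xenografts from s.c. minced tumour (10 mg) in Matrigel. Three consecutive daily i.v. doses of 56 mg/kg were given on days 0, 1 and 2. Tumour volume was followed for ≥30 days against untreated controls by Student's t test. Body weight was recorded.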

[8] = system: TSU human bladder cancer xenografts; assay: TSU xenograft efficacy; assay type: in vivo, mouse; settings: more intensive treatment schedule
[9] = system: MDA-PCa2b human prostate cancer xenografts; assay: MDA-PCa2b xenograft efficacy in intact mice; assay type: in vivo, mouse
Procedure, shortened: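 Six-week-old male nude mice carried flank MDA-PCa2b tumours from 2 × 10^6 cells in Matrigel. Test compound was given i.v. at 56 mg/kg on 3 consecutive days. Tumour volume was followed for ≥30 days against untreated controls by Student's t test. Tumours harvested 4 days after the last dose had H&E staining and nuclear AR immunostaining with rabbit polyclonal anti-AR antibody.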

GLP toxicology in rat = assay type: in vivo
[10] = Pharmacokinetics in monkey toxicological studies; assay type: in vivo; settings: serum, intravenous
Procedure, shortened: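 Male and female monkeys received a single 1-hour treatment at 1 to 10 mg/kg. Serum levels of test compound were followed over 24 hours. Analysis was noncompartmental. Terminal half-life came from the terminal slope of a log-linear concentration–time plot.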

other purified proteases = assay: Hydrolysis by other purified proteases; assay type: biochemical; settings: equimolar concentrations of other proteases
[11] = Phase 1 clinical trial pharmacokinetics; assay type: in vivo, human
Procedure, shortened: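 Eighteen advanced cancer patients in a phase 1 dose-escalation trial received a 1-hour i.v. infusion at 1.2 to 40 mg/m2. Serum concentrations were followed over 24 hours. Analysis was noncompartmental. AUC0–∞ used the linear trapezoidal method and t1/2 the log-linear terminal slope. Dose proportionality was assessed from AUC across doses.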

[12] = Single-dose pharmacokinetics in BALB/c mice; assay type: in vivo, mouse; settings: single dose of 67 mg/kg
Procedure, shortened: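 Wild-type BALB/c mice received a single i.v. dose of 67 mg/kg. Groups of three mice were sampled at time points over 24 hours. Plasma test compound and its 12ADTβAsp cleavage product were quantified by LC-MS/MS. Analysis was noncompartmental, with a semilog regression trend line.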

[13] = system: LNCaP human prostate cancer xenografts; assay: LNCaP xenograft efficacy in intact mice; assay type: in vivo, mouse; settings: for treated-to-control tumor volume (T/C) ratio: maximally tolerated dose × 3
Procedure, shortened: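 Six-week-old male nude mice were inoculated in the flank with 2 × 10^6 LNCaP cells in Matrigel. Test compound was given i.v. at 56 mg/kg on days 0, 1 and 2. The docetaxel comparator was dosed on days 0, 2 and 5. Tumour volume was followed for 30 days against untreated mice by Student's t test. T/C was the treated-to-control tumour volume ratio.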

[14] = GLP toxicology in cynomolgus monkey; assay type: in vivo
Procedure, shortened: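 Toxicology was done in cynomolgus monkeys of both sexes at 10 mg/kg, with vehicle-treated controls. Necropsy was on day 33 and examined lymph nodes, spleen and thymus histologically. Splenic/body weight and thymus/body weight ratios were compared with vehicle animals, three per sex.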

[15] = system: MCF-7 human breast cancer xenografts; assay: MCF-7 xenograft efficacy in female nude mice; assay type: in vivo, mouse; settings: for T/C ratio: day 21
Procedure, shortened: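 Female nude mice with s.c. estrogen pellets carried flank tumours from 2 × 10^6 MCF-7 cells. Mice received one, two or three daily doses of 56 mg/kg test compound. Tumour volume and body weight were followed against untreated controls by Student's t test. Xenografts had histology 6 days after two doses. ER was stained with an ERα mAb. T/C was treated-to-control tumour volume.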

[16] = Body weight of xenograft-bearing mice; assay type: in vivo, mouse; settings: 56 mg/kg × 3, by 5 to 7 days after therapy, baseline by days 14 to 21
[17] = Dose-finding / maximum tolerated dose in mice; assay type: in vivo, mouse; settings: for maximally tolerated dose: × 3 doses
[18] = Stability to hydrolysis in human plasma; assay type: in vitro ADME
Fc-PSMA = Fc-PSMA (Homo sapiens, UniProt Q04609); assay: PSMA prodrug hydrolysis with Fc-PSMA; assay type: biochemical; settings: incubation with Fc-PSMA
Procedure, shortened: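 Enzyme activity was confirmed beforehand by 3H-NAAG hydrolysis. Aliquots taken over time were analysed by HPLC with 0.1% TFA in water and acetonitrile, 40–100% B over 25 min. Products were identified by co-elution and confirmed by MS. Human plasma and other purified proteases at equimolar level were also tested.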

LNCaP cells = assay: Growth inhibition of LNCaP cells with or without PSMA inhibitor PMPA; assay type: cell-based, human; settings: 48-hour exposure, PMPA 10 μM
[19] = BALB/c mice; cited from earlier work
[20] = system: PC-3 human prostate cancer cells; assay: Clonal survival of PC-3 cells after repeated exposure; assay type: cell-based; settings: 11 cycles of repeat exposure and clonal expansion, 500 nM
[21] = MCF-7, 5 days after single dose of G202 56 mg/kg

T1 sequence (P04191 whole entry): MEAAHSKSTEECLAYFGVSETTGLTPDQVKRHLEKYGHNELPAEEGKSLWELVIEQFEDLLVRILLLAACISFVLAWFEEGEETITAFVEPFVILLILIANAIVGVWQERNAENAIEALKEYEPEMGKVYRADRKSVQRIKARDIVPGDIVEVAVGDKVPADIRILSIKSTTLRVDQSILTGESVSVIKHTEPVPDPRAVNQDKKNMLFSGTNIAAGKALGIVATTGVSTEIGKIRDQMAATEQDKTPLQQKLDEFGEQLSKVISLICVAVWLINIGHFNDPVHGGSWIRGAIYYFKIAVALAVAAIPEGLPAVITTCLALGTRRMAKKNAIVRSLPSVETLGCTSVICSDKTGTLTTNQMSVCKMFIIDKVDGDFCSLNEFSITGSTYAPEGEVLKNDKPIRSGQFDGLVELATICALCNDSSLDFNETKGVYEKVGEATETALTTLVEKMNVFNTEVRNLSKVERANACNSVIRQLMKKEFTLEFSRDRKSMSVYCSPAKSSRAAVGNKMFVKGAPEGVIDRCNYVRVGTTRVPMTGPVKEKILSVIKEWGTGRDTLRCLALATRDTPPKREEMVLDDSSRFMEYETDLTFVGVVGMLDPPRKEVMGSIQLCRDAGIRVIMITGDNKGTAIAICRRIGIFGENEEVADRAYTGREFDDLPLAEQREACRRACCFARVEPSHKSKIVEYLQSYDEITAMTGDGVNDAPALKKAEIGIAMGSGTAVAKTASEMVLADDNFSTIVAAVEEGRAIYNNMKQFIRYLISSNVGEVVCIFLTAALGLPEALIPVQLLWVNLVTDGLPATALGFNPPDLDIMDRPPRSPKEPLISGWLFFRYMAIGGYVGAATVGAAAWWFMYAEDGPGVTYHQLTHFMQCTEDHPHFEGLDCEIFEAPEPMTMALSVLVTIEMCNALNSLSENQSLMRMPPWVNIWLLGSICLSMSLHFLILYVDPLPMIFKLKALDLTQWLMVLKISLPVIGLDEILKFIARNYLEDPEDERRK
Chain of Fc-PSMA (Q04609 44-750 limits assumed): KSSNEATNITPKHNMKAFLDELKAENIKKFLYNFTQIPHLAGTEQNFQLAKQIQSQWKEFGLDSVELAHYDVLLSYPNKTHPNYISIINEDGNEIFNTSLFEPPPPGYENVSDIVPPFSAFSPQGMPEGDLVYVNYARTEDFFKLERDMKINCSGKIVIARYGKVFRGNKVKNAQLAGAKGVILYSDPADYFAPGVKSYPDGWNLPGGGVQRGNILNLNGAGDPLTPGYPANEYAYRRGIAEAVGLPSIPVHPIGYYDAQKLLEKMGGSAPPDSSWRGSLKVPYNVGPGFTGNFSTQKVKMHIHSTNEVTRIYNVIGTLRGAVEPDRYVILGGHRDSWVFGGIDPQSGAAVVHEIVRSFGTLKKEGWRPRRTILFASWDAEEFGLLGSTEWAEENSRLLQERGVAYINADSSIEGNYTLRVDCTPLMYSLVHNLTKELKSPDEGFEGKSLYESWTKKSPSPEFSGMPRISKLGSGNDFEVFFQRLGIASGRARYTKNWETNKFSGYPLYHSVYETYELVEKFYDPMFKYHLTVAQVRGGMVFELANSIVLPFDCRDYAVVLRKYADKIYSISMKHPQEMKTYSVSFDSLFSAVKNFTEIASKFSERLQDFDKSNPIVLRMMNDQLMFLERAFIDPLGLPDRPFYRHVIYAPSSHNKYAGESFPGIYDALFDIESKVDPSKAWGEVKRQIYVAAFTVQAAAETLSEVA

SMILES: C/C=C(/C)C(=O)O[C@H]1C(C)=C2[C@H]([C@@H]1OC(=O)CCCCCCC)[C@@](C)(OC(C)=O)C[C@H](OC(=O)CCCCCCCCCCCNC(=O)C[C@H](N)C(=O)O)[C@@]1(O)[C@H]2OC(=O)[C@@]1(C)O [12ADTβAsp]
- fold higher amount in tumors than in kidney [1, 21]: 3.5 fold
- fold higher amount in tumors than in skeletal muscle [1, 21]: 1.6 fold
- tumor concentration relative to that in CWR22R-H xenografts ([1]; MCF-7 versus CWR22R-H): 1/10
- binding competition with cyclopiazonic acid (CPA) (SERCA pump [2]): competitively affect the binding of each other
- maximal elevation in intracellular Ca2+ (TSU cells; 200 nM): up to 400 nM
- potency at inhibiting the SERCA pump compared with TG (SERCA pump [3]): as potent at inhibiting the SERCA pump in broken cell microsomal studies as was TG
- accumulation in tumor tissue ([4]; 5 days after single dose of G202 56 mg/kg, CWR22R-H tumor): micromolar levels
- fold higher amount in tumor tissue compared to normal brain ([4]; CWR22R-H, after G202 56 mg/kg): 354 fold
- fold higher amount in tumor tissue compared to normal kidney ([4]; CWR22R-H, after G202 56 mg/kg): 15 fold
- cytotoxic potency compared with TG [5]: comparable to those of TG
- cytotoxic potency compared with TG [6]: comparable to those of TG

SMILES: C/C=C(/C)C(=O)O[C@H]1C(C)=C2[C@H]([C@@H]1OC(=O)CCCCCCC)[C@@](C)(OC(C)=O)C[C@H](OC(=O)CCCCCCCCCCCNC(=O)C[C@H](N)C(=O)N[C@@H](CCC(=O)N[C@@H](CCC(=O)N[C@@H](CCC(=O)N[C@@H](CCC(=O)O)C(=O)O)C(=O)O)C(=O)O)C(=O)O)[C@@]1(O)[C@H]2OC(=O)[C@@]1(C)O [G202, 12ADTβAsp-GluγGluγGluγGlu]
- antitumor effect [7]: Significant antitumor effects
- T/C ratio at 3 weeks after treatment [8]: 0.32
- androgen receptor (AR) expression in tumors ([9]; 4 days after 56 mg/kg × 3): marked down-regulation of AR expression
- antitumor effect ([9]; single 3-day course, 56 mg/kg × 3, out to ≥30 days): Significant antitumor effects
- brain pathology (GLP toxicology in rat; rat pathological studies): lack of toxicity to the brain
- renal toxicity (GLP toxicology in rat; rat toxicological studies): transient reversible renal toxicity
- bone marrow toxicity (GLP toxicology in rat; rat toxicology studies): no bone marrow toxicity
- increase in intracellular calcium (TSU cells; 5 mM (25-fold higher concentration)): no appreciable increase in intracellular calcium
- half-life [10]: 9.7 h
- hydrolysis by other purified proteases (other purified proteases): not appreciably hydrolyzed
- predicted increase of AUC for a doubling in dose ([11]; first six dose cohorts, 1.2 to 40 mg/m^2): 2.23 fold
- terminal half-life in patients relative to monkey ([11]; human versus monkey): ~1.5 fold
- half-life ([11]; human, serum, intravenous): 15.1 h
- fraction of dose converted in the circulation to 12ADTβAsp [12]: Less than 1%
- treated-to-control tumor volume (T/C) ratio [13]: 0.15
- average regression of xenografts ([13]; single 3-day course, 56 mg/kg × 3, over a 30-day period): ~50%
- amount detected in the brain ([4]; mouse biodistribution studies): low amounts
- animals with lymphoid depletion of lymph nodes ([14]; 10 mg/kg): five of six
- animals with lymphoid depletion of spleen ([14]; 10 mg/kg): five of six
- increase of splenic ratio ([14]; female monkeys, 10 mg/kg): 25%
- decrease of splenic/body weight ratio versus vehicle ([14]; male monkeys, 10 mg/kg): 44%
- decrease of thymus/body weight ratio versus vehicle ([14]; male monkeys, 10 mg/kg): 67%
- bone marrow toxicity ([14]; monkey toxicology studies): no bone marrow toxicity
- brain pathology ([14]; six monkeys, three consecutive doses of 10 mg/kg): within normal limits
- T/C ratio at 3 weeks after treatment ([15]; MCF-7): 0.05
- effect on tumor growth ([15]; single dose 56 mg/kg on 1 day): tumor growth delay
- T/C ratio ([15]; three consecutive doses of 56 mg/kg): 0.06 ± 0.005
- T/C ratio ([15]; two consecutive doses of 56 mg/kg): 0.05 ± 0.006
- effect on tumor growth ([15]; two daily doses of 56 mg/kg, out to 30 days, all treated animals): sustained tumor regression
- estrogen receptor (ER) expression in tumors ([15]; two doses of 56 mg/kg, nadir 3 days after the last dose): down-regulation of the estrogen receptor
- maximum body weight loss [16]: about 15%
- bone marrow toxicity ([17]; mouse toxicology studies): no bone marrow toxicity
- MTD ([17]; mouse, in vivo, iv): 112 mg/kg
- mortality of treated animals ([17]; up to three consecutive daily doses of 56 mg/kg (1 μmol/dose)): < 10%
- maximally tolerated single intravenous dose ([17]; wild-type mice): 2 μmol/dose
- TG molar equivalents deliverable systemically compared to TG alone ([17]; without significant host toxicity): > 150 fold
- maximally tolerated dose [17]: 1.0 µmol
- stability to hydrolysis in human plasma [18]: completely stable to hydrolysis in human plasma
- hydrolysis by PSMA (Fc-PSMA): efficiently hydrolyzed by PSMA
- growth inhibition of LNCaP cells on addition of PMPA (LNCaP cells): could be blocked

SMILES: C/C=C(/C)C(=O)O[C@H]1C(C)=C2[C@H]([C@@H]1OC(=O)CCCCCCC)[C@@](C)(OC(C)=O)C[C@H](OC(=O)CCC)[C@@]1(O)[C@H]2OC(=O)[C@@]1(C)O [TG, thapsigargin]
- lethal dose for 100% of the test population (LD100) [19]: 0.2 mg/kg
- clonal survival after repeated exposure [20]: no change in clonal survival

SMILES: CC(=O)O[C@@]12CO[C@@H]1C[C@H](O)[C@@]1(C)C(=O)[C@H](O)C3=C(C)[C@@H](OC(=O)[C@H](O)[C@@H](NC(=O)OC(C)(C)C)c4ccccc4)C[C@@](O)([C@@H](OC(=O)c4ccccc4)[C@H]21)C3(C)C [docetaxel, reference compound]
- treated-to-control tumor volume (T/C) ratio [13]: 0.63
- maximally tolerated dose [17]: 0.39 µmol
